From ChEMBL document CHEMBL3808280, “GroEL/ES inhibitors as potential antibiotics” (Bioorg Med Chem Lett, 2016)

What was measured:
E. coli GroEL/ES [1] = biological target: T1, E. coli GroEL/ES (Escherichia coli, UniProt P0A6F5); assay: (§1) Inhibition of Escherichia coli GroEL/GroES using Escherichia coli GroEL expressed in Escherichia coli DH5alpha cells and Escherichia coli GroES expressed in Escherichia coli BL21(DE3) cells assessed as reduction in pig heart native refolded MDH-mediated NADH production by micro plate reader analysis
T1 sequence (P0A6F5 whole entry, looked up): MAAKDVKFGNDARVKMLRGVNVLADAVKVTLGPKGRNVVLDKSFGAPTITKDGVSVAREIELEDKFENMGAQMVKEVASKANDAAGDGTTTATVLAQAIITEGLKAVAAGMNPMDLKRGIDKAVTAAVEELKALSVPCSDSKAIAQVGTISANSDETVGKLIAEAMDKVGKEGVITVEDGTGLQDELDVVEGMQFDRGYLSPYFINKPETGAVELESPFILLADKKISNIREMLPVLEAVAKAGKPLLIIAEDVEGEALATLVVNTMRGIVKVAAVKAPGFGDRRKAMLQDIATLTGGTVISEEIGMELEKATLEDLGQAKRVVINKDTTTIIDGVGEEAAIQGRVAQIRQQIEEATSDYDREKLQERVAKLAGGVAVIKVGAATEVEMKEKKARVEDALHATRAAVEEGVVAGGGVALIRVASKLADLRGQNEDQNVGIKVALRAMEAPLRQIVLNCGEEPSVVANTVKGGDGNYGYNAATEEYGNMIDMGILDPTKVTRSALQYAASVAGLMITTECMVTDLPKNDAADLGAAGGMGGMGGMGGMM
Method in brief: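 Native MDH counter-screen. GroEL/ES-dMDH refolding run 60 min at 37°C, then EDTA-quenched without compound. IC50 averaged from at least triplicate.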

Escherichia coli [2] = assay: Antibacterial activity against Escherichia coli DH5alpha assessed as reduction in bacterial growth incubated for 6 to 8 hrs; type: functional, organism-based; conditions: DH5[alpha]
Escherichia coli [3] = assay: Antibacterial activity against acrB-deficient Escherichia coli MC4100 assessed as reduction in bacterial growth incubated for 6 to 8 hrs; type: functional, organism-based
Escherichia coli [4] = assay: Antibacterial activity against Escherichia coli SM101 assessed as reduction in bacterial growth incubated for 12 hrs by UV-Vis spectrophotometric analysis; type: functional, organism-based; conditions: SM101, 12 h
Bacillus subtilis = assay: Antibacterial activity against Bacillus subtilis 168 assessed as reduction in bacterial growth incubated for 6 to 8 hrs; type: functional, organism-based; conditions: subsp. subtilis str. 168
Enterococcus faecium = assay: Antibacterial activity against multidrug resistant Enterococcus faecium NCTC 7171 (ATCC 19434) assessed as reduction in bacterial growth incubated for 6 to 8 hrs; type: functional, organism-based
Method in brief: (§2)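 Broth proliferation assay. S. aureus and MRSA grown in ATCC Medium 18, other pathogens in Brain Heart Infusion. Stagnant incubation at 37°C under breathable seal. OD600 read at mid-log (6-8 h) and corrected with bacteria-free baseline plates. EC50 by variable-slope nonlinear fit, at least triplicate.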

Staphylococcus aureus [5] = assay: Antibacterial activity against methicillin resistant Staphylococcus aureus subsp. aureus HPV107 (ATCC BAA-44) assessed as reduction in bacterial growth incubated for 6 to 8 hrs; type: functional, organism-based; method in brief: as §2
HSP60/HSP10 [6] = biological target: T2, HSP60/HSP10 (Homo sapiens, UniProt P10809); assay: Inhibition of human HSP60/HSP10 expressed in Escherichia coli Rosetta2(DE3) cells assessed as inhibition of denatured pig heart MDH refolding by measuring reduction in NADH production incubated for 60 mins by micro plate reader analysis
T2 sequence (P10809 whole entry): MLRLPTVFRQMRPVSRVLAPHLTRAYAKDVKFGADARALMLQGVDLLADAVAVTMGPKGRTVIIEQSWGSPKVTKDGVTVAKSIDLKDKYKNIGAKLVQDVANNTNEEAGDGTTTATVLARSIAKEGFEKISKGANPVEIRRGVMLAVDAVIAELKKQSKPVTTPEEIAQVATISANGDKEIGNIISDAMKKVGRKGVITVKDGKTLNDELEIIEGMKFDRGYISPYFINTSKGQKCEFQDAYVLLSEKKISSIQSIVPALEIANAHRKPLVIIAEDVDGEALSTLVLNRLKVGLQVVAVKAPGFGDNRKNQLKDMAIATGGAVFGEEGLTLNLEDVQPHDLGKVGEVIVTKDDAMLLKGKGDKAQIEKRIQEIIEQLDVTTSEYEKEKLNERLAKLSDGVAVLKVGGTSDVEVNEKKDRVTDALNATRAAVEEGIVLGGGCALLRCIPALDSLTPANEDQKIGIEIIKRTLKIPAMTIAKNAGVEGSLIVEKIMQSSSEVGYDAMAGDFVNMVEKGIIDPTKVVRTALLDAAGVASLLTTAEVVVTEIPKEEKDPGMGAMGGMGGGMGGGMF
T2 sequence (P61604 whole entry, further chain): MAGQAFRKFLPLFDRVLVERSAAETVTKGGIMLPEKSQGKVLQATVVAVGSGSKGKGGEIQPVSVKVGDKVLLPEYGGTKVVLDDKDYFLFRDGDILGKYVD
Method in brief: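 Pig heart MDH was denatured in guanidine-HCl (dMDH) and complexed with HSP60, then HSP10, in Tris pH 7.4/KCl/MgCl2/DTT buffer. EDTA quench (100 mM final); refolded MDH activity was followed with mesoxalate/NADH at 340 nm.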

HSP60/HSP10 [7] = biological target: T2, HSP60/HSP10; assay: Inhibition of human HSP60/HSP10 expressed in Escherichia coli Rosetta2(DE3) cells assessed as reduction in denatured pig heart MDH ATPase activity by malachite green dye based assay
[8] = Cytotoxicity against human THLE3 cells assessed as reduction in cell viability after 48 hrs by alamar blue assay; type: cell-based; conditions: THLE3, 48 h
HEK293 = assay: Cytotoxicity against HEK293 cells assessed as reduction in cell viability after 48 hrs by alamar blue assay; type: cell-based; conditions: Homo sapiens, HEK293, 48 h
[9] = tested on: Klebsiella pneumoniae subsp. pneumoniae; assay: Antibacterial activity against multidrug resistant Klebsiella pneumoniae subsp. pneumoniae NCTC 9633 (ATCC 13883) assessed as reduction in bacterial growth incubated for 6 to 8 hrs; type: functional, organism-based; method in brief: as §2
Acinetobacter baumannii = assay: Antibacterial activity against multidrug resistant Acinetobacter baumannii 2208 (ATCC 19606) assessed as reduction in bacterial growth incubated for 6 to 8 hrs; type: functional; method in brief: as §2
Pseudomonas aeruginosa = assay: Antibacterial activity against multidrug resistant Pseudomonas aeruginosa NCTC 10332 (ATCC 10145) assessed as reduction in bacterial growth incubated for 6 to 8 hrs; type: functional, organism-based; method in brief: as §2
Enterobacter cloacae = assay: Antibacterial activity against multidrug resistant Enterobacter cloacae subsp. cloacae CDC 442-68 (ATCC 13047) assessed as reduction in bacterial growth incubated for 6 to 8 hrs; type: functional, organism-based; method in brief: as §2
Staphylococcus aureus [10] = assay: Antibacterial activity against methicillin susceptible Staphylococcus aureus subsp. aureus Seattle 1945 (ATCC 25923) assessed as reduction in bacterial growth incubated for 6 to 8 hrs
E. coli GroEL/ES [11] = biological target: T1, E. coli GroEL/ES; assay: (§3) Inhibition of Escherichia coli GroEL/GroES using Escherichia coli GroEL expressed in Escherichia coli DH5alpha cells and Escherichia coli GroES expressed in Escherichia coli BL21(DE3) cells assessed as inhibition of denatured rhodanese refolding by measuring reduction in thiocyanate production incubated for 60 mins by micro plate reader analysis
Method in brief: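 Urea-denatured rhodanese bound to GroEL/GroES in folding buffer containing thiosulfate. After 60 min at 37°C, thiocyanate reaction (KCN, thiosulfate, phosphate) run, then formaldehyde quench and ferric nitrate added. Fe(SCN)3 read at 460 nm after 15 min RT, with protein-free baseline plates.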

E. coli GroEL/ES [12] = biological target: T1, E. coli GroEL/ES; assay: as §1, with “in” for “in pig heart”, “rhodanese-mediated thiocyanate” for “MDH-mediated NADH”
E. coli GroEL/ES [13] = biological target: T1, E. coli GroEL/ES; assay: as §3, with “pig heart MDH” for “rhodanese”, “NADH” for “thiocyanate”
Method in brief: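 Denatured MDH (guanidine-HCl/DTT, 30 min RT) bound to GroEL with GroES in Tris pH 7.4, KCl, MgCl2, DTT buffer. 60 min at 37°C, EDTA quench to 100 mM. Refolded MDH activity read with mesoxalate/NADH at 340 nm. Log-averaged IC50 from replicates.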

Row | Compound | IC50 (E. coli GroEL/ES [1]) [µM] | EC50 (Escherichia coli [2]) [µM] | EC50 (Escherichia coli [3]) [µM] | EC50 (Escherichia coli [4]) [µM] | EC50 (Bacillus subtilis) [µM] | EC50 (Enterococcus faecium) [µM] | EC50 (Staphylococcus aureus [5]) [µM] | IC50 (HSP60/HSP10 [6]) [µM] | IC50 (HSP60/HSP10 [7]) [µM] | EC50 [8] [µM] | EC50 (HEK293) [µM] | EC50 [9] [µM] | EC50 (Acinetobacter baumannii) [µM] | EC50 (Pseudomonas aeruginosa) [µM] | EC50 (Enterobacter cloacae) [µM] | EC50 (Staphylococcus aureus [10]) [µM] | IC50 (E. coli GroEL/ES [11]) [µM] | IC50 (E. coli GroEL/ES [12]) [µM] | IC50 (E. coli GroEL/ES [13]) [µM]
1 | CC(=O)c1cc2c(cc1NC(=O)c1ccccc1Br)OCCO2 | > 62.5 | > 100 | > 100 | > 100 | > 100 | > 100 | > 100 | > 100 | > 250 | > 100 | > 100 | > 100 | > 100 | > 100 | > 100 | > 100 | – | – | –
2 | COc1ccc(C(=O)N/N=C/c2ccc(O)c3ncccc23)cc1 | > 62.5 | > 100 | > 100 | 19 | 83 | > 100 | 56 | > 100 | > 250 | 15 | 7.7 | 95 | 32 | > 100 | > 100 | > 100 | 18 | 52 | 31
3 | O=c1c([N+](=O)[O-])c(Cl)c2ccccc2n1Cc1ccccc1 | > 62.5 | > 100 | > 100 | > 100 | 2.8 | > 100 | 21 | 2.8 | > 250 | 3.6 | 17 | > 100 | > 100 | > 100 | > 100 | > 100 | 22 | > 100 | 5.4
4 | CN(C)c1ccc(O)c2c1C[C@H]1C[C@H]3[C@H](N(C)C)C(O)=C(C(N)=O)C(=O)[C@@]3(O)C(O)=C1C2=O [MINOCYCLINE] | – | – | – | – | – | < 0.05 | 0.35 | – | – | – | – | 0.7 | < 0.05 | 2.4 | 1.5 | < 0.05 | – | – | –
5 | O=C(NCCO)Nc1ccc2nc(-c3ccco3)c(-c3ccco3)nc2c1 | > 62.5 | > 100 | > 100 | > 100 | > 100 | > 100 | > 100 | 15 | > 250 | > 100 | > 100 | > 100 | > 100 | > 100 | > 100 | > 100 | 2.6 | 1.4 | 6.5
6 | CCCCCCCCCC(=O)N[C@@H](Cc1c[nH]c2ccccc12)C(=O)N[C@@H](CC(N)=O)C(=O)N[C@@H](CC(=O)O)C(=O)N[C@@H]1C(=O)NCC(=O)N[C@@H](CCCN)C(=O)N[C@@H](CC(=O)O)C(=O)N[C@H](C)C(=O)N[C@@H](CC(=O)O)C(=O)NCC(=O)N[C@H](CO)C(=O)N[C@@H]([C@H](C)CC(=O)O)C(=O)N[C@@H](CC(=O)c2ccccc2N)C(=O)O[C@@H]1C [DAPTOMYCIN] | – | – | – | – | – | 33 | 5.7 | – | – | – | – | > 100 | > 100 | > 100 | > 100 | 5.7 | – | – | –
7 | CC1(C)S[C@@H]2[C@H](NC(=O)[C@H](N)c3ccccc3)C(=O)N2[C@H]1C(=O)O [AMPICILLIN] | – | – | – | – | – | 0.63 | 76 | – | – | – | – | 89 | 2.5 | 27 | > 100 | 0.059 | – | – | –
8 | CN[C@@H]1[C@H](O[C@H]2[C@H](O[C@H]3[C@H](O)[C@@H](O)[C@H](N=C(N)N)[C@@H](O)[C@@H]3N=C(N)N)O[C@@H](C)[C@]2(O)C=O)O[C@@H](CO)[C@H](O)[C@H]1O [STREPTOMYCIN] | – | – | – | – | – | 50 | > 100 | – | – | – | – | 3.4 | > 100 | 2.9 | > 100 | 3.6 | – | – | –
9 | CO[C@H]1/C=C/O[C@@]2(C)Oc3c(C)c(O)c4c(O)c(c(/C=N/N5CCN(C)CC5)c(O)c4c3C2=O)NC(=O)/C(C)=C\C=C\[C@H](C)[C@H](O)[C@@H](C)[C@@H](O)[C@@H](C)[C@H](OC(C)=O)[C@@H]1C [RIFAMPIN] | – | – | – | – | – | 1.2 | 0.15 | – | – | – | – | 5.4 | 0.47 | 5.2 | 6.2 | < 0.05 | – | – | –
10 | O=C(Nc1ccc2nc(-c3ccco3)c(-c3ccco3)nc2c1)N1CCCC1 | > 62.5 | > 100 | > 100 | > 100 | > 100 | > 100 | > 100 | 13 | > 250 | > 100 | > 100 | > 100 | > 100 | > 100 | > 100 | > 100 | 2.4 | 2.1 | 4.7
11 | COc1cccc(/C=C2/SC(=S)N(CCC(=O)Nc3ccc(O)cc3)C2=O)c1 | > 62.5 | > 100 | > 100 | > 100 | > 100 | > 100 | > 100 | 13 | > 250 | > 100 | > 100 | > 100 | > 100 | > 100 | > 100 | 80 | 9.6 | 12 | 4.7
12 | NC[C@H]1O[C@H](O[C@H]2[C@H](O)[C@@H](O[C@H]3O[C@H](CO)[C@@H](O)[C@H](N)[C@H]3O)[C@H](N)C[C@@H]2N)[C@H](O)[C@@H](O)[C@@H]1O [KANAMYCIN] | – | – | – | – | – | > 100 | > 100 | – | – | – | – | 45 | 16 | 25 | 37 | 8.2 | – | – | –
13 | CNC(=O)Nc1ccc2nc(-c3ccco3)c(-c3ccco3)nc2c1 | > 62.5 | > 100 | > 100 | > 100 | > 100 | > 100 | 94 | 7.4 | > 250 | > 100 | > 100 | > 100 | > 100 | > 100 | > 100 | > 100 | 2.5 | 2.5 | 3
14 | COc1cc(/C=C2/C(=N)N3N=C(CC(C)C)SC3=NC2=O)ccc1OC(=O)c1ccc(F)cc1 | > 62.5 | > 100 | > 100 | 25 | 13 | > 100 | > 100 | 26 | > 250 | > 100 | > 100 | > 100 | > 100 | > 100 | > 100 | > 100 | 25 | – | 24
15 | O=C(N[C@H](CO)[C@H](O)c1ccc([N+](=O)[O-])cc1)C(Cl)Cl [CHLORAMPHENICOL] | – | – | – | – | – | 2.1 | 2.3 | – | – | – | – | 1.4 | 65 | 16 | 2.2 | 2.2 | – | – | –
